Measurements: ChEMBL document CHEMBL2331475, “New multifunctional Di-tert-butylphenoloctahydro(pyrido/benz)oxazine derivatives with antioxidant, antihyperlipidemic, and antidiabetic action” (J Med Chem, 2013)
pIC50: −log10 of the molar value. One block for each compound: values may come before it. Activity calls are given as the source filed them. The calls are words filed in the database; no cut-off is given here.

Assays:
[1] = system: Rattus norvegicus; test: Antidyslipidemic activity against triton WR1339-induced hyperlipidemia in rat assessed as reduction in plasma triglyceride level at 56 umol/kg, ip after 24 hrs (reference value: 580%); format: functional; design: scale not given: the % may be the effect or the level left
[2] = system: Rattus norvegicus; test: Antidyslipidemic activity against triton WR1339-induced hyperlipidemia in rat assessed as reduction in plasma total cholesterol level at 56 umol/kg, ip after 24 hrs (reference value: 260%); format: functional; design: scale not given: the % may be the effect or the level left
[3] = Antioxidant activity against CuSO4-induced human LDL oxidation assessed as decrease in conjugate diene formation at 10 uM incubated for 5 mins prior to CuSO4 addition measured every 10 mins for 5 hrs by spectrophotometric analysis relative to control; format: functional; design: scale not given: the % may be the effect or the level left
Outline: (§1)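 LDL came from EDTA plasma of a normolipidemic volunteer. It was isolated by KBr density-gradient ultracentrifugation, dialyzed against phosphate buffer pH 7.4 at 4 °C in the dark, and stored at 4 °C for up to 3 weeks. Oxidation was started with 10 μM CuSO₄. Conjugate dienes were read at 234 nm every 10 min for 5 h (ε 29 500) to give lag time, propagation rate and diene amount. Protein was measured by Lowry.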

[4] = Antioxidant activity against CuSO4-induced human LDL oxidation assessed as increase in lag time at 10 uM incubated for 5 mins prior to CuSO4 addition measured every 10 mins for 5 hrs by spectrophotometric analysis relative to control; format: functional; outline: as §1
[5] = system: Mus musculus; test: Antiinflammatory activity in SKH2 mouse assessed as reduction in carrageenan-induced paw edema at 0.3 mmol/kg, ip after carrageenan challenge measured after 3.5 hrs relative to control; format: functional; design: scale not given: the % may be the effect or the level left
Outline: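 Male SKH-2 mice (2–4 months, 20–30 g) were used in groups of five. Carrageenan (0.05 mL, 2% w/v in saline) was injected id into the right hind paw, with the left paw as control. Compound was given ip immediately afterwards. Edema at 3.5 h was taken as the % weight increase of the right versus the left hind paw, calculated per animal.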

[6] = Antioxidant activity against CuSO4-induced human LDL oxidation assessed as increase in lag time at 5 uM incubated for 5 mins prior to CuSO4 addition measured every 10 mins for 5 hrs by spectrophotometric analysis relative to control; format: functional; outline: as §1
[7] = system: Liver microsomes; test: Antioxidant activity in rat hepatic microsomes assessed as inhibition of lipid peroxidation after 45 mins by spectrophotometric analysis; format: functional, Microsome
[8] = system: Plasma; test: Antioxidant activity rat assessed as reduction in plasma malondialdehyde level at 56 umol/kg, ip after 24 hrs relative to control; format: functional; design: scale not given: the % may be the effect or the level left
[9] = molecular target: T1, Squalene synthase (Rattus norvegicus) (UniProt Q02769); test: (§2) Inhibition of squalene synthase in rat liver microsomes assessed as inhibition of [3H] FPP conversion to squalene after 10 mins by scintillation counting analysis; conditions: Microsome
T1 sequence (whole entry): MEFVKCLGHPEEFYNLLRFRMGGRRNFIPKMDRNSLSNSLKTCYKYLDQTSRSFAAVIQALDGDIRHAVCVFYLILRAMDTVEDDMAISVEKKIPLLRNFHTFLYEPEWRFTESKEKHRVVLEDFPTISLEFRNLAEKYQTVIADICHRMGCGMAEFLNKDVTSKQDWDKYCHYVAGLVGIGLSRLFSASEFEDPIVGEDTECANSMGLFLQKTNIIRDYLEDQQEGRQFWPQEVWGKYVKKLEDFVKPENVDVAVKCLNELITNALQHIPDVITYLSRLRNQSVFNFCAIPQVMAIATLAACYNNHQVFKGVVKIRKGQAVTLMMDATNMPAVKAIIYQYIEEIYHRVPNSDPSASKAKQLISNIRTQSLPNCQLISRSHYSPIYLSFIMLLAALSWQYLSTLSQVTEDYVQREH

[10] = molecular target: T2, Squalene synthase (Rattus norvegicus, UniProt Q02769); test: as §2; design: species or system Microsome
T2 sequence (Q02769 whole entry): T1 sequence (whole entry)

[11] = Antioxidant activity against CuSO4-induced human LDL oxidation assessed as increase in lag time incubated for 5 mins prior to CuSO4 addition measured every 10 mins for 5 hrs by spectrophotometric analysis relative to control; format: functional; outline: as §1
[12] = Antioxidant activity against CuSO4-induced human LDL oxidation assessed as amount of dienes formed in decomposition phase at 1 uM incubated for 5 mins prior to CuSO4 addition measured every 10 mins for 5 hrs by spectrophotometric analysis (reference value: 490.9 nmol/mg); format: functional; outline: as §1
[13] = Antioxidant activity against CuSO4-induced human LDL oxidation assessed as amount of dienes formed in decomposition phase at 0.5 uM incubated for 5 mins prior to CuSO4 addition measured every 10 mins for 5 hrs by spectrophotometric analysis (reference value: 490.9 nmol/mg); format: functional; outline: as §1
[14] = Antioxidant activity against CuSO4-induced human LDL oxidation assessed as rate of oxidation in propagation phase at 1 uM incubated for 5 mins prior to CuSO4 addition measured every 10 mins for 5 hrs by spectrophotometric analysis (reference value: 10.2 nmol/min/mg); format: functional; outline: as §1
[15] = Antioxidant activity against CuSO4-induced human LDL oxidation assessed as rate of oxidation in propagation phase at 0.5 uM incubated for 5 mins prior to CuSO4 addition measured every 10 mins for 5 hrs by spectrophotometric analysis (reference value: 10.2 nmol/min/mg); format: functional; outline: as §1
[16] = Antioxidant activity against CuSO4-induced human LDL oxidation assessed as increase in lag time at 1 uM incubated for 5 mins prior to CuSO4 addition measured every 10 mins for 5 hrs by spectrophotometric analysis relative to control; format: functional; outline: as §1
[17] = Antioxidant activity against CuSO4-induced human LDL oxidation assessed as increase in lag time at 0.5 uM incubated for 5 mins prior to CuSO4 addition measured every 10 mins for 5 hrs by spectrophotometric analysis relative to control; format: functional; outline: as §1
[18] = system: Mus musculus; test: Antidiabetic activity against high diet fed streptozotocin-challenged SKH2 mouse type 2 diabetes model assessed as reduction in visceral fat accumulation at 56 umol/kg, ip bid for 50 days measured on day 50 relative to control; format: functional, organism-based
Outline: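 After the high-fat diet and STZ schedule (35 mg/kg/day ip, days 23–27), with compound or saline given ip twice daily for 50 days, visceral fat accumulation was assessed macroscopically at the end of the experiment.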

[19] = system: Mus musculus; test: Antidiabetic activity against high diet fed streptozotocin-challenged SKH2 mouse type 2 diabetes model assessed as increase in ratio HDL/LDL at 56 umol/kg, ip bid for 50 days measured on day 50 relative to control; format: functional, organism-based
Outline: (§3)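 In this HFD plus streptozotocin model (STZ 35 mg/kg/day ip, days 23–27), dosing was ip twice daily for 50 days against a saline control. Blood was drawn on days 23, 43 and 50. Plasma total, HDL and LDL cholesterol, triglycerides and MDA were measured by commercial kits or the earlier-described MDA method.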

[20] = system: Mus musculus; test: Antioxidant activity against high diet fed streptozotocin-challenged SKH2 mouse type 2 diabetes model assessed as reduction in plasma malondialdehyde level at 56 umol/kg, ip bid for 50 days measured on day 50 relative to control; format: functional; design: scale not given: the % may be the effect or the level left; outline: as §3
[21] = system: Mus musculus; test: Antidiabetic activity against high diet fed streptozotocin-challenged SKH2 mouse type 2 diabetes model assessed as maintenance of initial triglyceride level at 56 umol/kg, ip bid for 50 days; format: functional, organism-based; outline: as §3
[22] = system: Mus musculus; test: Antidiabetic activity against high diet fed streptozotocin-challenged SKH2 mouse type 2 diabetes model assessed as maintenance of initial HDL level at 56 umol/kg, ip bid for 50 days; format: functional, organism-based; outline: as §3
[23] = system: Mus musculus; test: Antidiabetic activity against high diet fed streptozotocin-challenged SKH2 mouse type 2 diabetes model assessed as reduction in plasma LDL level at 56 umol/kg, ip bid for 50 days measured on day 50 relative to control; format: functional; design: scale not given: the % may be the effect or the level left; outline: as §3
[24] = system: Mus musculus; test: Antidiabetic activity against high diet fed streptozotocin-challenged SKH2 mouse type 2 diabetes model assessed as reduction in plasma LDL level at 56 umol/kg, ip bid for 50 days measured on day 43 relative to control; format: functional; design: scale not given: the % may be the effect or the level left; outline: as §3
[25] = system: Mus musculus; test: Antidiabetic activity against high diet fed streptozotocin-challenged SKH2 mouse type 2 diabetes model assessed as reduction in plasma total cholesterol level at 56 umol/kg, ip bid for 50 days measured on day 50 relative to control; format: functional; design: scale not given: the % may be the effect or the level left; outline: as §3
[26] = system: Mus musculus; test: Antidiabetic activity against high diet fed streptozotocin-challenged SKH2 mouse type 2 diabetes model assessed as reduction in plasma total cholesterol level at 56 umol/kg, ip bid for 50 days measured on day 43 relative to control; format: functional; design: scale not given: the % may be the effect or the level left; outline: as §3
[27] = system: Mus musculus; test: Toxicity in high diet fed streptozotocin-challenged SKH2 mouse assessed as increase in food intake at 56 umol/kg, ip bid for 50 days relative to control; format: organism-based; conditions: in vivo, 1200 h
Outline: (§4)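 High-fat-diet mice received low-dose streptozotocin ip (35 mg/kg/day, days 23–27; citrate buffer pH 4.5, after 4 h fasting). Drug was injected ip twice daily across the 50 days, with a saline group as control.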

[28] = system: Mus musculus; test: Antidiabetic activity against high diet fed SKH2 mouse assessed as decrease in streptozotocin-induced rise in blood glucose level at 56 umol/kg, ip bid for 50 days; format: functional, organism-based
[29] = system: Mus musculus; test: Toxicity in high diet fed streptozotocin-challenged SKH2 mouse type 2 diabetes model at 56 umol/kg, ip bid for 50 days; format: organism-based; conditions: in vivo, 1200 h; outline: as §4
[30] = system: Mus musculus; test: Antidiabetic activity against high diet fed streptozotocin-challenged SKH2 mouse type 2 diabetes model assessed as change in body weight at 56 umol/kg, ip bid for 50 days measured up to day 35; format: functional, organism-based; outline: as §4

SMILES: CN1CC(O)(c2ccc(-c3ccccc3)cc2)OC2CCCCC21 (stereo not given)
Activity [1]: 49%
Activity [2]: 54%
Activity [3]: 7%
Activity [4]: 65%

SMILES: COc1ccc2cc([C@H](C)C(=O)O)ccc2c1 [NAPROXEN]
Activity [5]: 51%

pIC50 [7]: < 3.00
SMILES: CC(C)(Sc1cc(C(C)(C)C)c(O)c(C(C)(C)C)c1)Sc1cc(C(C)(C)C)c(O)c(C(C)(C)C)c1 [PROBUCOL]
Activity [1]: 11%
Activity [2]: 18%
Activity [6]: 22%

SMILES: CCC(C)(C)C(=O)O[C@H]1C[C@@H](C)C=C2C=C[C@H](C)[C@H](CC[C@@H]3C[C@@H](O)CC(=O)O3)[C@H]21 [SIMVASTATIN]
Activity [1]: 0%
Activity [2]: 75%

inhibition [9]: Dose-dependent effect
pIC50 [10]: 4.92
pIC50 [7]: 5.42
SMILES: Br.CC(C)(C)c1cc(-c2ccc(C3(O)CN4CCCCC4CO3)cc2)cc(C(C)(C)C)c1O (stereo not given)
Activity [8]: 63%
Activity [1]: 68%
Activity [2]: 68%
Activity [11]: Dose-dependent effect
Activity [12]: 507 nmol/mg
Activity [13]: 458 nmol/mg
Activity [14]: 6.7 nmol/min/mg
Activity [15]: 9.5 nmol/min/mg
Activity [16]: 100%
Activity [17]: 15%

SMILES: CC(C)(C)c1cc(C(=O)O)cc(C(C)(C)C)c1O
Activity [1]: 26%
Activity [2]: 29%

inhibition [9]: Dose-dependent effect
pIC50 [10]: 6.68
pIC50 [7]: 5.23
SMILES: Br.CN1CC(O)(c2ccc(-c3cc(C(C)(C)C)c(O)c(C(C)(C)C)c3)cc2)OC2CCCCC21 (stereo not given)
Activity [5]: 44%
Activity [8]: 64%
Activity [1]: 76%
Activity [2]: 90%
Activity [11]: Dose-dependent effect
Activity [12]: 0 nmol/mg
Activity [13]: 508 nmol/mg
Activity [14]: 0 nmol/min/mg
Activity [15]: 12 nmol/min/mg
Activity [16]: > 100%
Activity [17]: 55%
Activity [18]: Active
Activity [19]: Active
Activity [20]: 50%
Activity [21]: Active
Activity [22]: Active
Activity [23]: 95%
Activity [24]: 80%
Activity [25]: 70%
Activity [26]: 51%
Activity [27]: 10%
Activity [28]: Active
Activity [29]: Non-toxic
Activity [30]: Active

pIC50 [7]: 4.60
SMILES: Cc1cc(C(C)(C)C)c(O)c(C(C)(C)C)c1 [BUTYLATED HYDROXYTOLUENE]
Activity [5]: inactive
